In ChEMBL document CHEMBL4251639, “Identification of novel 2-benzoxazolinone derivatives with specific inhibitory activity against the HIV-1 nucleocapsid protein” (Eur J Med Chem, 2018):
Calls of active or inactive are those of the source. The calls are words filed in the database; no cut-off is given here.

Legend:
[1] = system: Human immunodeficiency virus 1; test: (§1) Inhibition of HIV-1 nucleocapsid protein (12 to 55 residues) assessed a sreduction in TAR29/cTAR29 duplex formation preincubated for 15 mins followed by TAR29/cTAR29 addition and measured after 15 mins by nucleocapsid annealing mediated electrophoresis assay
Procedure, shortened: (§2)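 TAR29 and cTAR29 hairpins folded separately (95°C 5 min, slow cooling) in Tris 25 mM, NaCl 30 mM, Mg(ClO4)2 0.2 mM, pH 7.5. NC(12–55, LAI strain; final 8 μM) preincubated with compound (DMSO ≤2%) 15 min at room temperature. Then 1 μM each hairpin added, 15 min at room temperature. Stopped with SDS/EDTA loading buffer; duplex resolved on native 12% PAGE. IC50 from Hill fit, triplicates.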

[2] = as §1; parameters: species or system Human immunodeficiency virus 1; procedure, shortened: as §2
[3] = Inhibition of HIV-1 nucleocapsid protein (11 to 55 residues) chaperone activity assessed as reduction in nucleocapsid-induced Alexa488-labeled TAR55AD nucleic acid destabilization using Dabcyl as quencher by spectrofluorimetry based nucleic acid destabilization assay; parameters: species or system Human immunodeficiency virus 1
Procedure, shortened: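 Preformed complex of 100 nM cTAR55 (5'-Alexa488, 3'-Dabcyl) and 1000 nM NC(11–55, MAL strain, Zn-loaded) in Tris 25 mM, NaCl 30 mM, MgCl2 0.2 mM, pH 7.5. Compound titrated in (25–500 μM); emission spectra taken at 480 nm excitation, 20°C. Inhibition calculated relative to cTAR alone and cTAR+NC, corrected for dilution and compound fluorescence. IC50 from Hill dose-response fit, triplicates.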

[4] = system: Human immunodeficiency virus 1; test: Inhibition of HIV-1 nucleocapsid protein (11 to 55 residues) assessed as reduction in dTAR55/cTAR55AD nucleic acid annealing at 200 uM by Alexa488 dye-based fluorimetric analysis
Procedure, shortened: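 Pseudo-first-order annealing: 10 nM cTAR55 (5'-Alexa488, 3'-Dabcyl) and 100 nM dTAR55, each premixed with 8-fold NC(11–55, MAL strain, Zn-loaded). Buffer was Tris 25 mM, NaCl 30 mM, MgCl2 0.2 mM, pH 7.5, with 1% DMSO. Compound added to the dTAR55/NC mix. Fluorescence read at 480/519 nm, 20°C; rate constant from mono-exponential fit.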

[5] = system: Human immunodeficiency virus 1; test: Antiviral activity against HIV1 NL4-3 infected in human TZM-bl cells measured after 2 days by luciferase reporter gene based monocycle infection assay; format: functional, organism-based; details: Human immunodeficiency virus 1, NL4-3, TZM-bl, 48 h
Procedure, shortened: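 TZM-bl cells (30,000/well) were infected with an NL4-3 stock in the presence of serial five-fold compound dilutions from 5 nM to 400 μM. Plates were held at 37°C, 5% CO2, for two days. Cells were then lysed and luciferase was read as RLU. IC50 was fitted from per-well RLU with a 95% confidence interval.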

[6] = system: Human immunodeficiency virus 1; test: Antiviral activity against HIV1 NL4-3 infected in human MT2 cells incubated for 72 hrs followed by reinfection in human TZM-bl cells measured after 48 hrs by luciferase reporter gene based bicycle infection assay; format: functional, organism-based; details: Human immunodeficiency virus 1, NL4-3
Procedure, shortened: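 This is a two-cycle format. MT-2 cells (50,000/well) were infected with NL4-3 alongside five-fold compound dilutions (5 nM–400 μM) and kept 72 h at 37°C, 5% CO2. Supernatant carrying first-round virus then infected TZM-bl cells (30,000/well) for 48 h under the same conditions. Luciferase RLU gave the IC50 with a 95% confidence interval.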

TZM = test: Cytotoxicity against human TZM-bl cells after 48 hrs by CellTiter-Glo reagent-based assay; format: cell-based
Procedure, shortened: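 Viability was measured by CellTiter-Glo ATP luminescence. TZM-bl cells (15,000/well) were incubated 48 h at 37°C, 5% CO2, with serial two-fold compound dilutions from 3.1 to 400 μM. Medium was then replaced by reagent, shaken 10 min, and luminescence read. TD50 was derived from RLU normalised to untreated cells (100% viability), with a 95% confidence interval.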

[7] = Selectivity index, ratio of IC50 for human TZM-bl cells to IC50 for HIV1 NL4-3 infected in human TZM-bl cells; format: toxicity, cell-based; details: uninfected versus infected with HIV1 NL4-3, read-out: Ratio IC50
Procedure, shortened: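 Selectivity index from TD50 in TZM-bl cells and IC50 from the MonoCycle assay. […] MonoCycle IC50: 30,000 TZM-bl cells/well infected with NL4-3 with five-fold dilutions 5 nM–400 μM; luciferase RLU read after two days.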

[8] = Selectivity index, ratio of IC50 for human MT2 cells to IC50 for HIV1 NL4-3 infected in human MT2 cells; format: toxicity, cell-based; details: uninfected versus infected with HIV1 NL4-3, read-out: Ratio IC50
Procedure, shortened: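 Selectivity index from TD50 in MT-2 cells and IC50 from the BiCycle assay. […] BiCycle IC50: MT-2 cells infected with NL4-3 with compound for 72 h; supernatant then transferred to TZM-bl cells, luciferase read after 48 h.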

MT2 = test: Cytotoxicity against human MT2 cells after 72 hrs by CellTiter-Glo reagent-based assay; details: MT2, 72 h
[9] = system: Human immunodeficiency virus 1; test: Binding affinity to HIV-1 nucleocapsid protein (1 to 55 residues) at 5 uM incubated for 30 mins by ESI-MS method
[10] = system: Human immunodeficiency virus 1; test: Binding affinity to HIV-1 nucleocapsid protein (1 to 55 residues) assessed as fractional protein occupancy ratio at 5 uM incubated for 30 mins by ESI-MS method

With `N#Cc1ccc(CSc2nc3[nH]ncc3c(=O)[nH]2)cc1` the inhibition [1] was “inactive”.
In the case of `O=C(CCC1NC(=O)c2ccccc21)Nc1nc[nH]n1` (configuration not stated), the inhibition [1] is reported as “inactive”.
For `O=C(O)C1CCN(c2ncnc3nc[nH]c23)CC1`, the inhibition [1] was “inactive”.
In the case of `O=c1[nH]c2ccc(S(=O)(=O)Nc3ccc(S(=O)(=O)NCC(F)(F)F)cc3)cc2o1`, the IC50 [2] is reported as “Not Active”.
For `O=C(CO)N1CCCC(c2[nH]ncc2Cc2ccccc2)C1` (configuration not stated), the inhibition [1] was “inactive”.
With `N=C(N)c1ccc(N2CCCCC2)cc1` the inhibition [1] was “inactive”.
With `O=c1[nH]c2cc(S(=O)(=O)Nc3ccc4[nH]ncc4c3)ccc2o1` the IC50 ([2]; read-out: IC50) was 20 µM, the IC50 [3] was 210 µM and the inhibition [4] was 40%. For the same compound, the IC50 [5] was 30.6 µM, the IC50 [6] was 36.4 µM and the TD50 (TZM) was 155 µM. The selectivity ratio [7] was 5.1, the selectivity ratio [8] was 3.8 and the IC50 (MT2) was 140 µM. For the same compound, the Activity [9] was “Active” and the Ratio [10] was 0.16.
With `Cc1nc(CN(C)S(=O)(=O)c2cc3[nH]c(=O)[nH]c3cc2Br)no1` the IC50 [2] was “Not Active”.
For `CS(=O)(=O)N1CCc2cc(NS(=O)(=O)c3ccc4[nH]c(=O)oc4c3)ccc21`, the IC50 [2] was “Not Active”.
In the case of `CC(=O)c1sc(NS(=O)(=O)c2ccc3[nH]c(=O)[nH]c3c2)nc1C`, the IC50 [2] is reported as “Not Active”.
With `O=c1[nH]c2ccc(S(=O)(=O)Nc3cc(-c4ccccc4)no3)cc2[nH]1` the IC50 [2] was “Not Active”.
With `O=C(O)c1ccc2c(c1)CCN2S(=O)(=O)c1ccc2[nH]c(=O)oc2c1` the IC50 ([2]; read-out: IC50) was 163 µM and the Activity [9] was “Active”.
In the case of `COc1ccccc1-c1nccn1CCc1n[nH]c(=O)[nH]1`, the inhibition [1] is reported as “inactive”.
In the case of `Cc1cc(CCCNc2nnnn2-c2ccccc2)n[nH]1`, the inhibition [1] is reported as “inactive”.
With `Cc1ccc(NC(=O)CCn2c(=O)[nH]c3cc(S(=O)(=O)N4CCCC4)ccc32)cc1` the IC50 [2] was “Not Active”.
For `Cc1ccc(-c2nn(CCC(=O)O)cc2/C=C2\SC(=N)NC2=O)cc1`, the inhibition [1] was “inactive”.
In the case of `O=c1cc(Cc2nnc(S)n2-c2ccc(Cl)cc2)[nH]c(=O)[nH]1`, the inhibition [1] is reported as “Active”.
In the case of `O=C(O)CCC1NC(=O)N(Cc2ccccc2)C1=O` (configuration not stated), the inhibition [1] is reported as “inactive”.
With `O=c1[nH]c2ccc(S(=O)(=O)Nn3cnnc3)cc2o1` the IC50 [2] was “Not Active”.
With `Cc1ccc(NS(=O)(=O)c2ccc3oc(=O)[nH]c3c2)c(C)c1` the Activity [9] was “Active” and the Ratio [10] was 0.06.
In the case of `Cc1cc(COc2ccc(Cl)cc2C(N)=O)no1`, the inhibition [1] is reported as “inactive”.
For `O=C1CN(C(=O)Cc2n[nH]c(=O)c3ccccc23)CCN1`, the inhibition [1] was “inactive”.
For `COc1ccccc1NC(=O)CCNS(=O)(=O)c1ccc2nc(O)oc2c1`, the IC50 [2] was “Not Active”.
In the case of `O=c1[nH]c2ccc(S(=O)(=O)O)cc2[nH]1`, the IC50 [2] is reported as “Not Active”.
With `N#Cc1cnc(SCc2cccc(C(N)=O)c2)nc1N` the inhibition [1] was “inactive”.
With `O=C(CSc1ccccn1)c1ccc(O)c(O)c1` the inhibition [1] was “inactive”.
In the case of `O=C(Cn1[nH]cc2c(=O)ncnc1-2)NC1(c2ccccc2)CCC1`, the inhibition [1] is reported as “inactive”.
In the case of `NC(=O)c1ccc(CNC(=O)Cn2ccc(=O)[nH]c2=O)cc1`, the inhibition [1] is reported as “inactive”.
In the case of `NC(=O)c1ccn(COc2ccccc2F)n1`, the inhibition [1] is reported as “inactive”.
With `Cc1nc2c(c(=O)[nH]1)CCN(S(=O)(=O)c1cccc3nsnc13)C2` the inhibition [1] was “inactive”.
For `COc1cccc(-n2c(CCn3cccn3)n[nH]c2=O)c1`, the inhibition [1] was “inactive”.
With `O=c1[nH]c2ccc(S(=O)(=O)Nc3cc(C(F)(F)F)ccc3Cl)cc2o1` the IC50 ([2]; read-out: IC50) was 179 µM and the Activity [9] was “Active”.
In the case of `CSCCC(NS(=O)(=O)c1ccc2[nH]c(=O)oc2c1)C(=O)O` (configuration not stated), the IC50 [2] is reported as “Not Active”.
In the case of `c1ccc(-c2ccnc3[nH]ccc23)c(OCCn2ccnc2)c1`, the inhibition [1] is reported as “inactive”.
With `O=C(O)CNS(=O)(=O)c1ccc2[nH]c(=O)oc2c1` the IC50 [2] was “Not Active”.
In the case of `O=C1N=NC(=S)N1c1ccc(Cl)c(Cl)c1`, the inhibition [1] is reported as “Active”.
With `COc1ccc(O)c(C(=O)c2cnc3[nH]c(=O)[nH]c(=O)c3c2)c1` the inhibition [1] was “inactive”.
With `N=C(N)NS(=O)(=O)c1ccc2[nH]c(=O)oc2c1` the IC50 ([2]; read-out: IC50) was 203 µM.
With `COc1ccc(C(C)(C)C)cc1NS(=O)(=O)c1ccc2[nH]c(=O)[nH]c2c1` the IC50 [2] was “Not Active”.
With `COc1cccc(CNn2cnnc2S)c1OCc1ccccc1` the inhibition [1] was “inactive”.
With `COc1ccc2[nH]c(C(N)=O)cc2c1` the inhibition [1] was “inactive”.
With `CC(CCc1ccccc1)NC(=O)c1ccc[nH]c1=O` (configuration not stated) the inhibition [1] was “inactive”.
In the case of `O=C(O)c1ccc(NS(=O)(=O)c2ccc3[nH]c(=O)[nH]c3c2)cc1O`, the IC50 [2] is reported as “Not Active”.
For `Nc1cccc(C(=O)NCCCC(=O)O)c1`, the inhibition [1] was “inactive”.
In the case of `Cc1cc2[nH]c(=O)oc2cc1S(=O)(=O)NN1CCc2c(nc[nH]c2=O)C1`, the IC50 ([2]; read-out: IC50) is reported as 170 µM and the Activity [9] is reported as “Active”.
For `Cc1cc(C)n(CCOC(=O)c2ccc(N3CCNC3=O)cc2)n1`, the inhibition [1] was “inactive”.
For `Cc1nc[nH]c1-c1nccn1CCCc1ccccc1`, the inhibition [1] was “inactive”.
For `O=C(COc1cccc(Cl)c1Cl)N1CCNC1=O`, the inhibition [1] was “inactive”.
